Legend:
[1] = target: T1, GABA-A receptor; anion channel (Homo sapiens) (UniProt P14867+P47870+P18507+P28472+P48169+Q99928+Q9UN88+P34903+O00591+O14764+Q8N1C3+P18505+P78334+P47869+P31644+Q16445); test: Binding of [3H]- Diazepam radioligand against GABA receptor/chloride channel complex at 100 uM; type: protein-complex assay
In short: (§1)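 Rat cerebral cortical membranes, about 1000 μg protein, in 50 mM Tris pH 7.4. Incubated with 5 nM [3H]diazepam for 30 min at 0 °C, test compound at 100 μM. Nonspecific binding was defined with 10 μM clonazepam. Ended by rapid filtration with one buffer wash, and retained radioactivity was counted.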

[2] = target: T1, GABA-A receptor; anion channel (Homo sapiens); test: Binding of [3H]- muscimol radioligand against GABA receptor/chloride channel complex at 100 uM; type: protein-complex assay
In short: (§2)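 Rat brain membranes, about 1000 μg protein, in 50 mM Tris-citrate pH 7.1 with 5 nM [3H]muscimol. Incubated 30 min at 0 °C, test compound at 100 μM. Nonspecific binding was defined with 100 μM GABA. Bound ligand was separated by rapid filtration with one buffer wash, and filter radioactivity was counted.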

[3] = target: T1, GABA-A receptor; anion channel (Homo sapiens); test: Binding of [3H]- TBPS radioligand against Gamma-aminobutyric acid receptor at 100 uM; type: protein-complex assay
[4] = test system: Mus musculus; test: Antiepileptic (anticonvulsant) activity in mice through maximal electroshock seizure (MES) assay; No anticonvulsant activity at 300 mg/kg; type: functional, organism-based; parameters: dose 300 mg/kg
In short: (§3)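 Mice dosed at 30, 100 and 300 mg/kg and tested 30 min after administration. Seizures were evoked by 60-cycle AC, 50 mA, delivered for 0.2 s through corneal electrodes, with saline instilled in the eye first. Protection means abolition of the hind limb tonic extension. MES ED50 was quantified on select compounds.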

[5] = Inhibition of [3H]BTX binding to guinea pig voltage-dependent sodium channel
[6] = organism: Mus musculus; test: Antiepileptic (anticonvulsant) activity in mice through maximal electroshock seizure (MES) assay; type: functional, organism-based; in short: as §3
[7] = Inhibition of [3H]BTX binding to guinea pig voltage-dependent sodium channel; remark: listed apart in the source
[8] = target: T1, GABA-A receptor; anion channel (Homo sapiens); test: Inhibition of [3H]muscimol binding to GABA-A receptor at 100 uM; type: protein-complex assay; in short: as §2
[9] = test system: Mus musculus; test: Antiepileptic (anticonvulsant) activity in mice through maximal electroshock seizure (MES) assay. No activity at 300 mg/kg; type: functional, organism-based; parameters: dose 300 mg/kg; in short: as §3
[10] = target: Gamma-aminobutyric acid receptor subunit gamma-1 (Rattus norvegicus) (UniProt P23574); test: Inhibition of [3H]- Diazepam binding to Gamma-aminobutyric acid (GABA-A) receptor at 100 uM; in short: as §1
[11] = target: T1, GABA-A receptor; anion channel (Homo sapiens); test: Inhibition of [3H]TBPS binding to GABA-A receptor at 100 uM; type: protein-complex assay
In short: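 Rat cerebral cortical membranes, about 1000 μg protein, in 50 mM Tris-citrate pH 7.5 containing 200 mM NaCl with 2 nM [35S]TBPS. Incubated 90 min at 23 °C, test compound at 100 μM. Picrotoxin 10 μM defined nonspecific binding. Ended by rapid filtration with one buffer wash, and filter radioactivity was counted.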

[12] = Inhibition of [3H]BTX binding to guinea pig voltage-dependent sodium channel; remark: listed apart in the source

Sequence of Gamma-aminobutyric acid receptor subunit gamma-1 (Rattus norvegicus) (P23574 whole entry): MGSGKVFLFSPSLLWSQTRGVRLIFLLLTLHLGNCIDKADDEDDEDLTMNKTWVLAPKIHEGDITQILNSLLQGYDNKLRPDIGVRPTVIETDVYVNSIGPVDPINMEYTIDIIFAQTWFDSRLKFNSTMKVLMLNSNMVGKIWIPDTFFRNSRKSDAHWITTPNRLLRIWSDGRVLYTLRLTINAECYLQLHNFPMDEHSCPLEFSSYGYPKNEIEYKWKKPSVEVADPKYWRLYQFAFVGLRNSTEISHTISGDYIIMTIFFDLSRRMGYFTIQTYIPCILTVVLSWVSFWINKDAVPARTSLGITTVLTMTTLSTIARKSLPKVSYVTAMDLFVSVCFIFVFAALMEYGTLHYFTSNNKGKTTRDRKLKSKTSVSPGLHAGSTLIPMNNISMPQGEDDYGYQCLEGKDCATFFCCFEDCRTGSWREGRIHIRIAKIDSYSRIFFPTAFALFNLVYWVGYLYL

Row | SMILES | EC50 [4] | EC50 [6] [mg/kg] | IC50 [7] [µM] | other results
1 | CN1CCC(OC(=O)c2ccccc2C(=O)c2ccccc2)CC1 | Not Active | – | – | inhibition [1]: 46%; inhibition [2]: 21%; Stimulation [3]: 1%; IC50 [5]: > 10 µM
2 | CCN(CC)CC(C)OC(=O)c1ccccc1-c1ccccc1 (configuration not stated) | – | < 30 | 6.8 | –
3 | COc1cccc(C(=O)OC2CCN(C)CC2)c1 | – | < 100 | – | –
4 | COc1ccc(C(=O)OC2CCN(C)CC2)cc1OC | Not Active | – | > 10 | –
5 | CN1CCC(OC(=O)c2ccc(-c3ccccc3)cc2)CC1 | – | < 100 | 10 | –
6 | CN1CCC(OC(=O)c2ccccc2COc2ccccc2)CC1 | – | 26 | > 10 | inhibition [1]: 37%; inhibition [2]: 35%; Stimulation [3]: 37%
7 | CCC1(c2ccccc2)C(=O)NC(=O)NC1=O [PHENOBARBITAL] | – | 22 | – | –
8 | CN1CCC(OC(=O)c2ccc(Cl)cc2)CC1 | Not Active | – | > 10 | –
9 | CN1CCC(OC(=O)c2ccccc2Oc2ccccc2)CC1 | Not Active | – | 3.6 | –
10 | CN1CCC(OC(=O)c2ccccc2Br)CC1 | Not Active | – | > 10 | –
11 | CN1CCC(OC(=O)c2cccc(O)c2)CC1 | Not Active | – | > 10 | –
12 | CCN(CC)CCOC(=O)c1ccccc1CCc1ccccc1 | – | < 300 | 3.9 | –
13 | Cc1ccc(C(=O)OC2CCN(C)CC2)cc1 | Not Active | – | 10 | –
14 | CN1CCC(C)(OC(=O)c2ccccc2-c2ccccc2)CC1 | Not Active | – | 3.8 | –
15 | CN1CCC(OC(=O)c2ccccc2Cc2ccccc2)CC1 | – | < 30 | 3.4 | –
16 | Cc1cc(C)c(C(=O)OC2CCN(C)CC2)cc1C | – | – | > 10 | inhibition [8]: 57%; inhibition [1]: 37%; Stimulation [3]: 3%; EC50 [9]: 46 mg/kg
17 | CN1C(=O)CC(C)(c2ccccc2)C1=O (configuration not stated) [METHSUXIMIDE] | – | 76 | – | –
18 | CCC(=O)OC1CCN(C)CC1 | Not Active | – | – | inhibition [2]: 10%; Stimulation [3]: 9%; Stimulation [10]: -14%; IC50 [5]: > 10 µM
19 | CCN(CC)CCOC(=O)c1ccccc1-c1ccccc1 | – | 10 | 7.5 | inhibition [1]: 26%; inhibition [2]: 31%; inhibition [11]: 4%
20 | CCN(CC)CCCOC(=O)c1ccccc1-c1ccccc1 | – | 7.8 | – | inhibition [1]: 51%; inhibition [2]: 59%; inhibition [11]: 47%; IC50 [12]: 4.6 µM
21 | CN1CCC(C)(OC(=O)c2ccccc2CCc2ccccc2)CC1 | – | 28 | 3.2 | inhibition [1]: 42%; inhibition [2]: 40%; Stimulation [3]: 50%
22 | O=C1NC(=O)C(c2ccccc2)(c2ccccc2)N1 [PHENYTOIN] | – | 9.5 | – | –
23 | CN1CCC(OC(=O)c2ccc3ccccc3c2)CC1 | – | < 100 | > 10 | –
24 | Cc1[nH]c(C)c(C(=O)OC2CCN(C)CC2)c1C | Not Active | – | > 10 | –
25 | CCN(CC)CCCOC(=O)c1ccccc1CCc1ccccc1 | – | < 30 | 6 | –
26 | CN1CCC(OC(=O)c2ccccc2CCc2ccccc2)CC1 | – | 25 | 5.4 | inhibition [1]: 50%; inhibition [2]: 27%
27 | COc1ccccc1C(=O)OC1CCN(C)CC1 | Not Active | – | > 10 | –
28 | CN1CCC(OC(=O)c2ccccc2-c2ccccc2)CC1 | – | 12 | 10 | –
29 | COc1ccc(CCC(=O)OC2CCN(C)CC2)cc1OC | Not Active | – | > 10 | –

Reference: ChEMBL document CHEMBL1123533, “Anticonvulsant activity of piperidinol and (dialkylamino)alkanol esters” (J Med Chem, 1986)
